Screens: PubChem BioAssay, several laboratories
A selection: hits, their analogues and other compounds. The true share with any hit is near 2%.
NR2E3 ag-1: human photoreceptor-specific nuclear receptor agonism; CHO-S Gal4-NCOR/VP16-NR2E3 two-hybrid, luciferase; inhibition of corepressor binding, % at 3.98 µM; 0.35% of 360,000 active; AID 602229;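 active means inhibition above the mean of all tested compounds plus 3 SD, cut at about 70% in these data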;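 further: higher means lower luciferase signal from less NR2E3 corepressor binding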
Target sequence (Q9Y5X4 whole entry, looked up, the tested form may be a part): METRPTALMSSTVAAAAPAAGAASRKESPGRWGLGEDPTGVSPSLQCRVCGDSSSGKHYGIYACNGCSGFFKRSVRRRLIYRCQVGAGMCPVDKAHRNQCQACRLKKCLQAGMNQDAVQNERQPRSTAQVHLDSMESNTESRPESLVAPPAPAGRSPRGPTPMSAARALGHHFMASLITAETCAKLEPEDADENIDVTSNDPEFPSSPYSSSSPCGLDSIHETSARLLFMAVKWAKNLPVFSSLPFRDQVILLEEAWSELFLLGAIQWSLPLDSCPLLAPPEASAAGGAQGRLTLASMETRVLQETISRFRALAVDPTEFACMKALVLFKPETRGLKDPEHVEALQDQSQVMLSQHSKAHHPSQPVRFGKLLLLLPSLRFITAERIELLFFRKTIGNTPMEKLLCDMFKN
T cell modulator: T cell immune modulation candidate | 2C CD8+ T cell-vesicle binding, flow cytometry; active compounds read low | response (vesicle binding), % at 7 µM | 0.068% of 330,000 active | AID 2052;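 active means response, share of CD8 T cells binding vesicles, and their 90th percentile fluorescence all below set limits, cut at about 80% in these data, passing the limit was not always enough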;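 further: values below 100% mean blocked vesicle binding to the CD8+ T cells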
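incubation = binding step 1.5 h, 37 °C, antibody labelling 20 min, ice | test system = 2C mouse CD8+ T cells | read-out basis = percent CD8+ FL2 mean versus row control | controls = Peptide-free naked vesicles (low) and QL9 vesicles with 0.7% DMSO vehicle (high) | detection = flow cytometry of vesicle-bound cells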
GAA850 FXN act: activators of GAA850 frataxin (FXN) promoter. HEK293 lucGAA850 FXN promoter luciferase reporter, 24 h; percent of 10 µM SAHA response. activation, % at 6 µM. 0.56% of 360,000 active. AID 540364;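 active means activation above the average of all compounds screened plus 3 SD, cutoff fixed separately per campaign, cut at about 7.5% in these data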
NR2E3 ag-2: agonists of human nuclear receptor NR2E3. Q9Y5X4. GST-NR2E3/biotin-RetCOR TR-FRET, 1536-well. inhibition of corepressor binding, % at 4.78 µM. 0.12% of 320,000 active. AID 2300;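 active means percent inhibition above the cutoff of mean plus 3 SD of all tested compounds, set per screening campaign, cut at about 20% in these data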
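Assay system: NR2E3–RetCOR corepressor complex. Quantity: 1.35 nM GST-NR2E3. Buffer or medium: pH 7.5 Tris-based buffer. Reagent: biotinylated RetCOR corepressor at 7 nM final. Schedule: 5 h at 4 °C. Detection: TR-FRET, emission read at 617 and 671 nm. Replicates: one well per compound, singlicate testing.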
Myeloid diff MLP: promotes myeloid progenitor differentiation; ER-HoxA9 myeloid progenitors, lysozyme-GFP differentiation, flow cytometry; calls only at 10 µM; 1% of 360,000 active; AID 624256;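 active means normalized GFP-positive differentiation at or above the plate's own cutoff, the solvent-only control mean plus 3 SD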;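 further: cells exposed to compound for four days before flow analysis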
Myeloid diff: myeloid differentiation induction; 2% of 2,300 active; shares compounds with Myeloid diff MLP; ER-HoxA9 myeloid progenitors, GFP/Mac1 double-positive flow; calls only;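 active means share of green or green-and-red cells above 9 and 9% in run 1 or 4 and 3% in run 2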
GFP autofluor: compound fluorescence in myeloid differentiation counter-screen; shares compounds with Myeloid diff MLP; ER-HoxA9 myeloid progenitors, no estrogen, GFP autofluorescence flow cytometry; vehicle wells 0%, positive control 100%; fluorescence response, % (test concentration not listed); 7.4% of 2,300 active; AID 651707;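 active means over 5% cells positive for green fluorescent reporter, or over 2% positive for both it and APC stain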
Large screens that a line does not name were inactive (follow-up assays come after a bar, where shown).

c1ccc(Cn2ncc3c(N4CCCCC4)ncnc32)cc1	none
O=C(O)c1cccc(NC2=C(Cl)C(=O)c3ccccc3C2=O)c1	Myeloid diff MLP active (no result: T cell modulator, NR2E3 ag-2) | Myeloid diff inactive | GFP autofluor inactive
O=C(CCNC(=O)c1ccc(Br)cc1)NC1CCCc2ccccc21 (configuration not stated)	Myeloid diff MLP active | Myeloid diff active | GFP autofluor inactive
CC(C)[C@H](NC(=O)N1CCn2c1nc1ccccc12)C(=O)N[C@H](Cc1ccccc1)C(=O)O	none
OCCNc1ncnc2c1ncn2[C@H]1CN(Cc2ccc(-c3ccccc3)cc2)C[C@@H](CO)O1	none (no result: T cell modulator, NR2E3 ag-2)
O=S1(=O)C=C(Sc2nc3ccccc3s2)c2ccccc21	none (no result: NR2E3 ag-1, GAA850 FXN act, Myeloid diff MLP)
COc1ccc(C(=O)NCCCc2nc3ccccc3n2Cc2ccccc2C)cc1OC	Myeloid diff MLP active | Myeloid diff inactive | GFP autofluor inactive
c1ccc(C2=Nc3ccccc3OC2)cc1	none | Myeloid diff inactive | GFP autofluor inactive
O=C1NC2(CCCCC2)C(=O)N1/N=C/c1ccc(O)cc1O	Myeloid diff MLP active | Myeloid diff inactive | GFP autofluor inactive
Cc1ccccc1C(=O)Nc1nnc(S(=O)(=O)N2CCCCCC2)s1	none | Myeloid diff inactive | GFP autofluor inactive
COC(=O)[C@H](CCSC)NC(=O)N1CCN(c2cccc(C(F)(F)F)c2)CC1	none | Myeloid diff inactive | GFP autofluor inactive
CN(C(=O)c1cccc(NC(=O)Cc2ccc(NC(=O)C3CCN(C(=O)CCc4ccccc4)CC3)cc2)c1)C1CC1	none (no result: T cell modulator, NR2E3 ag-2)
CC(=O)NNC(=O)CCC(=O)Nc1ccccc1	none | Myeloid diff inactive | GFP autofluor 86.0
COc1ccc(C2C(Oc3ccccc3C)C(=O)N2Cc2ccc(F)cc2)cc1OC (configuration not stated)	none | Myeloid diff inactive | GFP autofluor inactive
CCOc1ccc(S(=O)(=O)N2CCN(C(=O)c3cc(C4CC4)nn3-c3ccccc3)CC2)cc1	none (no result: T cell modulator, NR2E3 ag-2)
CC(Sc1nnc2ccccn12)C(=O)Nc1ncc(Cl)cc1Cl (configuration not stated)	none
O=C1NC(=S)NC(=O)C1Nc1ccc(Cl)cc1	none (no result: T cell modulator, NR2E3 ag-2)
COCCNc1nc(-c2ccc(Cl)cc2C)c2sccc2n1	none (no result: T cell modulator, NR2E3 ag-2)
CC(C)C(=O)Nc1cccc(NC(=O)CCN2C(=O)c3ccccc3S2(=O)=O)c1	none | Myeloid diff inactive | GFP autofluor inactive
COC(=O)N/N=C/c1cc(Br)ccc1O	none
CCOC(=O)N1CCN(C(=O)CNC(=O)c2nn(-c3ccc(OC)cc3OC)c(=O)c3ccccc23)CC1	none
CN(C)N=Nc1ccc(-c2cn(Cc3ccccc3)cn2)cc1	none | Myeloid diff inactive | GFP autofluor inactive
O=C(NCc1ccccc1)c1cccc2c(-c3ccc(F)c(F)c3)coc12	none (no result: T cell modulator, NR2E3 ag-2)
CC(C)NC(=O)Nc1cccc2c1O[C@H](CN(C)C(=O)NC1CCCCC1)[C@@H](C)CN([C@H](C)CO)C2=O	none (no result: NR2E3 ag-2)
COC(=O)c1cc(NS(=O)(=O)c2ccc(C)c3ccccc23)ccc1N1CCOCC1	none | Myeloid diff inactive | GFP autofluor inactive
